{"source": "EPA's CvTdb concentration-time database", "key": {"Rat [1]": {"test_system": "Rat", "experiment": "concentration in liver after dosing", "conditions": "864 h; dosed: Perfluorodecanoic acid; 10 mg/kg; oral; Male; Harlan Sprague Dawley"}, "Rat [2]": {"test_system": "Rat", "experiment": "concentration in plasma after dosing", "conditions": "dosed: Perfluorodecanoic acid, 2 mg/kg, iv, Male, F344"}, "Rat [3]": {"test_system": "Rat", "experiment": "concentration in liver after dosing", "conditions": "1848 h; dosed: Perfluorodecanoic acid; 10 mg/kg; oral; Female; Harlan Sprague Dawley"}, "Rat [4]": {"test_system": "Rat", "experiment": "concentration in brain after dosing", "conditions": "1848 h; dosed: Perfluorodecanoic acid; 10 mg/kg; oral; Male; Harlan Sprague Dawley"}, "human": {"test_system": "human", "experiment": "concentration in plasma after dosing; negative times count back from the end of exposure", "conditions": "dosed: trichloroethylene, 100 ppm, inhalation, duration: 4 hr, person", "summary_of_the_method": "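Points were largely digitised from plot screenshots with WebPlotDigitizer or otherwise copied from tables, and they remain in the units each source reported. They come from published in vivo toxicokinetic studies and two structured collections. Sampling and analytical methods follow each source and were often not reported.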"}, "Rat [5]": {"test_system": "Rat", "experiment": "concentration in plasma after dosing", "conditions": "dosed: dichloroacetic acid, 100 mg/kg, oral, Male, F344"}, "Rat [6]": {"test_system": "Rat", "experiment": "concentration in plasma after dosing", "conditions": "22 h; dosed: Primidone; 130 mg/kg; oral; Male; F344"}, "Rat [7]": {"test_system": "Rat", "experiment": "concentration in plasma after dosing", "conditions": "3 h; dosed: Wyeth-14643; 1.0 mg/kg; oral; Male; Sprague-Dawley"}, "Rat [8]": {"test_system": "Rat", "experiment": "concentration in plasma after dosing", "conditions": "0.25 h; dosed: Wyeth-14643; 5.0 mg/kg; oral; Male; Sprague-Dawley"}, "Rat [9]": {"test_system": "Rat", "experiment": "concentration in plasma after dosing", "conditions": "dosed: Wyeth-14643, 2.0 mg/kg, oral, Male, Sprague-Dawley"}, "Rat [10]": {"test_system": "Rat", "experiment": "concentration in plasma after dosing", "conditions": "dosed: Fluorotelomer alcohol 8+2, 12 mg/kg, iv, Male, F344"}, "Rat [11]": {"test_system": "Rat", "experiment": "concentration in brain after dosing", "conditions": "12 h; dosed: Fluorotelomer alcohol 8+2; 24 mg/kg; oral; Male; Harlan Sprague Dawley"}, "Rat [12]": {"test_system": "Rat", "experiment": "concentration in kidney after dosing", "conditions": "6 h; dosed: Fluorotelomer alcohol 8+2; 24 mg/kg; oral; Male; Harlan Sprague Dawley"}, "Rat [13]": {"test_system": "Rat", "experiment": "concentration in plasma after dosing", "conditions": "dosed: Fluorotelomer alcohol 8+2, 12 mg/kg, iv, Male, F344", "remark": "listed apart in the source"}, "Rat [14]": {"test_system": "Rat", "experiment": "concentration in liver after dosing", "conditions": "12 h; dosed: Fluorotelomer alcohol 8+2; 24 mg/kg; oral; Male; Harlan Sprague Dawley"}, "Rat [15]": {"test_system": "Rat", "experiment": "concentration in liver after dosing", "conditions": "6 h; dosed: Fluorotelomer alcohol 8+2; 80 mg/kg; oral; Female; Harlan Sprague Dawley"}, "Rat [16]": {"test_system": "Rat", "experiment": "concentration in plasma after dosing", "conditions": "40 min; dosed: Thiodiglycolic Acid; 20 mg/kg; iv; Female; Harlan Sprague Dawley"}, "Rat [17]": {"test_system": "Rat", "experiment": "concentration in liver after dosing", "conditions": "8 h; dosed: Thiodiglycolic Acid; 20 mg/kg; iv; Female; Harlan Sprague Dawley"}, "Rat [18]": {"test_system": "Rat", "experiment": "concentration in thymus after dosing", "conditions": "10 min; dosed: Thiodiglycolic Acid; 20 mg/kg; iv; Female; Harlan Sprague Dawley"}, "Rat [19]": {"test_system": "Rat", "experiment": "concentration in thymus after dosing", "conditions": "2 h; dosed: Bis 2-Chloroethoxy Methane; 20 mg/kg; iv; Female; F344"}, "Rat [20]": {"test_system": "Rat", "experiment": "concentration in heart after dosing", "conditions": "20 min; dosed: Bis 2-Chloroethoxy Methane; 20 mg/kg; iv; Male; F344"}, "Rat [21]": {"test_system": "Rat", "experiment": "concentration in plasma after dosing", "conditions": "5 h; dosed: Bis 2-Chloroethoxy Methane; 20 mg/kg; iv; Male; F344"}, "Rat [22]": {"test_system": "Rat", "experiment": "concentration in plasma after dosing", "conditions": "2 h; dosed: Bis 2-Chloroethoxy Methane; 40 mg/kg; iv; Male; Harlan Sprague Dawley"}, "Rat [23]": {"test_system": "Rat", "experiment": "concentration in thymus after dosing", "conditions": "40 min; dosed: Bis 2-Chloroethoxy Methane; 20 mg/kg; iv; Male; F344"}, "Rat [24]": {"test_system": "Rat", "experiment": "concentration in thymus after dosing", "conditions": "3 h; dosed: Bis 2-Chloroethoxy Methane; 20 mg/kg; iv; Male; F344"}, "Rat [25]": {"test_system": "Rat", "experiment": "concentration in liver after dosing", "conditions": "4 h; dosed: Bis 2-Chloroethoxy Methane; 20 mg/kg; iv; Male; F344"}, "Rat [26]": {"test_system": "Rat", "experiment": "concentration in plasma after dosing", "conditions": "40 min; dosed: Bis 2-Chloroethoxy Methane; 20 mg/kg; iv; Male; F344"}, "Rat [27]": {"test_system": "Rat", "experiment": "concentration in plasma after dosing", "conditions": "24 h; dosed: Di-n-butyl phthalate; 100 mg/kg; oral; Male; Sprague-Dawley"}, "Rat [28]": {"test_system": "Rat", "experiment": "concentration in plasma after dosing", "conditions": "1 h; dosed: Di-n-butyl phthalate; 100 mg/kg; oral; Male; Sprague-Dawley"}, "Rat [29]": {"test_system": "Rat", "experiment": "concentration in plasma after dosing", "conditions": "5 min; dosed: Di-n-butyl phthalate; 50 mg/kg; oral; Male; Sprague-Dawley"}, "Rat [30]": {"test_system": "Rat", "experiment": "concentration in plasma after dosing", "conditions": "4 h; dosed: Di-n-butyl phthalate; 100 mg/kg; oral; Male; Sprague-Dawley"}, "Rat [31]": {"test_system": "Rat", "experiment": "concentration in plasma after dosing", "conditions": "3 h; dosed: Di-n-butyl phthalate; 20 mg/kg; iv; Male; Sprague-Dawley"}, "Rat [32]": {"test_system": "Rat", "experiment": "concentration in plasma after dosing", "conditions": "4 h; dosed: Di-n-butyl phthalate; 20 mg/kg; iv; Male; Sprague-Dawley"}, "Rat [33]": {"test_system": "Rat", "experiment": "concentration in plasma after dosing", "conditions": "0.25 h; dosed: Di-n-butyl phthalate; 100 mg/kg; oral; Male; Sprague-Dawley"}, "Rat [34]": {"test_system": "Rat", "experiment": "concentration in plasma after dosing", "conditions": "5 h; dosed: Di-n-butyl phthalate; 20 mg/kg; iv; Male; Sprague-Dawley"}}}
{"smiles": "O=C(O)C(F)(F)C(F)(F)C(F)(F)C(F)(F)C(F)(F)C(F)(F)C(F)(F)C(F)(F)C(F)(F)F", "note": "[Perfluorodecanoic acid]", "values": [{"measurement": "concentration in liver", "setting": "Rat [1]", "value": 47900, "unit": "ng/g"}, {"measurement": "concentration in plasma", "setting": "Rat [2]; 6 h", "value": 5600, "unit": "ng/mL"}, {"measurement": "concentration in plasma", "setting": "Rat [2]; 864 h", "value": 2690, "unit": "ng/mL"}, {"measurement": "concentration in liver", "setting": "Rat [3]", "value": 26000, "unit": "ng/g"}, {"measurement": "concentration in brain", "setting": "Rat [4]", "value": 531, "unit": "ng/g"}]}
{"smiles": "O=C(O)C(Cl)Cl", "note": "[dichloroacetic acid]", "values": [{"measurement": "concentration in plasma", "setting": "human; 0.25 h", "value": 5, "unit": "ng/mL"}, {"measurement": "concentration in plasma", "setting": "human; 4 h", "value": 7, "unit": "ng/mL"}, {"measurement": "concentration in plasma", "setting": "human; -1 h, during exposure", "value": 4, "unit": "ng/mL"}, {"measurement": "concentration in plasma", "setting": "human; -2 h, during exposure", "value": 4, "unit": "ng/mL"}, {"measurement": "concentration in plasma", "setting": "human; -3 h, during exposure", "value": 4, "unit": "ng/mL"}, {"measurement": "concentration in plasma", "setting": "human; -3.948 h, during exposure", "value": 4, "unit": "ng/mL"}, {"measurement": "concentration in plasma", "setting": "Rat [5]; 20 min", "value": 20400, "unit": "ng/mL"}, {"measurement": "concentration in plasma", "setting": "Rat [5]; 8 h", "value": 29200, "unit": "ng/mL"}]}
{"smiles": "CCC1(c2ccccc2)C(=O)NC(=O)NC1=O", "note": "[Phenobarbital]", "values": [{"measurement": "concentration in plasma", "setting": "Rat [6]", "value": 4990, "unit": "ng/mL"}]}
{"smiles": "Cc1cccc(Nc2cc(Cl)nc(SCC(=O)O)n2)c1C", "values": [{"measurement": "concentration in plasma", "setting": "Rat [7]", "value": 180, "unit": "ng/mL"}, {"measurement": "concentration in plasma", "setting": "Rat [8]", "value": 2450, "unit": "ng/mL"}, {"measurement": "concentration in plasma", "setting": "Rat [9]; 2 h", "value": 656, "unit": "ng/mL"}, {"measurement": "concentration in plasma", "setting": "Rat [9]; 7 h", "value": 120, "unit": "ng/mL"}]}
{"smiles": "OCCC(F)(F)C(F)(F)C(F)(F)C(F)(F)C(F)(F)C(F)(F)C(F)(F)C(F)(F)F", "note": "[Fluorotelomer alcohol 8+2]", "values": [{"measurement": "concentration in plasma", "setting": "Rat [10]; 0.75 h", "value": 818, "unit": "ng/mL"}, {"measurement": "concentration in plasma", "setting": "Rat [10]; 12 h", "value": 14.2, "unit": "ng/mL"}, {"measurement": "concentration in brain", "setting": "Rat [11]", "value": 221, "unit": "ng/g"}, {"measurement": "concentration in kidney", "setting": "Rat [12]", "value": 271, "unit": "ng/g"}, {"measurement": "concentration in plasma", "setting": "Rat [13]; 5 min", "value": 3710, "unit": "ng/mL"}, {"measurement": "concentration in plasma", "setting": "Rat [13]; 3 h", "value": 125, "unit": "ng/mL"}, {"measurement": "concentration in liver", "setting": "Rat [14]", "value": 968, "unit": "ng/g"}, {"measurement": "concentration in liver", "setting": "Rat [15]", "value": 2430, "unit": "ng/g"}]}
{"smiles": "O=C(O)CSCC(=O)O", "note": "[Thiodiglycolic Acid]", "values": [{"measurement": "concentration in plasma", "setting": "Rat [16]", "value": 4780, "unit": "ng/mL"}, {"measurement": "concentration in liver", "setting": "Rat [17]", "value": 60900, "unit": "ng/g"}, {"measurement": "concentration in thymus", "setting": "Rat [18]", "value": 10100, "unit": "ng/g"}]}
{"smiles": "ClCCOCOCCCl", "note": "[Bis 2-Chloroethoxy Methane]", "values": [{"measurement": "concentration in thymus", "setting": "Rat [19]", "value": 376, "unit": "ng/g"}, {"measurement": "concentration in heart", "setting": "Rat [20]", "value": 6660, "unit": "ng/g"}, {"measurement": "concentration in plasma", "setting": "Rat [21]", "value": 31, "unit": "ng/mL"}, {"measurement": "concentration in plasma", "setting": "Rat [22]", "value": 1290, "unit": "ng/mL"}, {"measurement": "concentration in thymus", "setting": "Rat [23]", "value": 4530, "unit": "ng/g"}, {"measurement": "concentration in thymus", "setting": "Rat [24]", "value": 394, "unit": "ng/g"}, {"measurement": "concentration in liver", "setting": "Rat [25]", "value": 161, "unit": "ng/g"}, {"measurement": "concentration in plasma", "setting": "Rat [26]", "value": 1590, "unit": "ng/mL"}]}
{"smiles": "CCCCOC(=O)c1ccccc1C(=O)O", "note": "[Mono-n-butyl phthalate]", "values": [{"measurement": "concentration in plasma", "setting": "Rat [27]", "value": 2770, "unit": "ng/mL"}, {"measurement": "concentration in plasma", "setting": "Rat [28]", "value": 14900, "unit": "ng/mL"}, {"measurement": "concentration in plasma", "setting": "Rat [29]", "value": 4780, "unit": "ng/mL"}, {"measurement": "concentration in plasma", "setting": "Rat [30]", "value": 10200, "unit": "ng/mL"}, {"measurement": "concentration in plasma", "setting": "Rat [31]", "value": 1640, "unit": "ng/mL"}, {"measurement": "concentration in plasma", "setting": "Rat [32]", "value": 678, "unit": "ng/mL"}, {"measurement": "concentration in plasma", "setting": "Rat [33]", "value": 13200, "unit": "ng/mL"}, {"measurement": "concentration in plasma", "setting": "Rat [34]", "value": 600, "unit": "ng/mL"}]}
